This is an account of results in ChEMBL document CHEMBL4513216, “Probing the Open Global Health Chemical Diversity Library for Multistage-Active Starting Points for Next-Generation Antimalarials” (ACS Infect Dis, 2020).

This data set in a line: Toxicity liver stage against HepG2, at 10uM. The format is cell-based. Set-up: test concentration 10 uM, cell line HepG2-A16-CD81EGFP. Conditions: human, HepG2-A16-CD81EGFP cells; read-out: INHIBITION
In outline: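 Uninfected HepG2-A16-CD81EGFP cells, 3 × 10^3 per well, 1536-well, plated on prespotted compound at 10 μM final, parasite-free screening media added to match infected plates; puromycin 10 μM positive, DMSO 0.5% negative; run in parallel with 48 h PbLuc assay at 37 °C, 5% CO2; viability by CellTiter-Glo luminescence, normalized to controls.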
As for `Cc1nc(N2CCN(C)CC2)ncc1C(=O)N1CCCCC1`, the cytotoxicity at 10 µM was determined as 0.305%. Take `COC(=O)CC1c2cccnc2C(=O)N1Cc1ccccc1` (configuration not stated): the cytotoxicity at 10 µM was found to be 1.19%. Consider `O=C(NCCc1c[nH]cn1)c1ccc2c(c1)C(=O)N(C1CCCC1)C2=O`, for which the cytotoxicity at 10 µM is -6.09%. Next, `O=S(=O)(c1c(F)cccc1F)N1CCC(Cn2cccn2)CC1`: -11.9%. Consider `COc1nn(C)cc1C(=O)NCC1(O)CCc2ccccc2C1` (configuration not stated), for which the cytotoxicity at 10 µM was -6.98%. As to `Cc1cc(C(O)CCNS(=O)(=O)c2ccc(Cl)s2)c(C)o1` (configuration not stated), the cytotoxicity at 10 µM was -3.95%.

`Cc1nnc(C[C@@H]2COC[C@H]3CN(C(=O)C4=CCCC4)C[C@@H]23)o1`: the cytotoxicity at 10 µM was -5.86%. As for `CC(C)CNC(=O)c1cc2c(s1)CCN2Cc1cccnc1`, the cytotoxicity at 10 µM was -6.16%. Take `Cn1cc(CN2CCO[C@H]3C(Cn4cccn4)CC[C@@H]32)cn1` (some centres not stated): the cytotoxicity at 10 µM is -3.12%. For `O=C(CC1CCCC1)NCCn1ccc(-c2ccncc2)n1` the value was 5.97%; for `CC(=O)N1CCN(c2ncnc3cc4c(cc23)OCCO4)CC1`, 13.4%. With `CCN1CCN(c2nsc(-c3cccnc3)c2C#N)CC1`, the cytotoxicity at 10 µM is -4.2%. For the compound `CCn1nc(C)c2nc(C(C)C)nc(NCc3ccccn3)c21`, the cytotoxicity at 10 µM came to 7.09%. As to `CN(Cc1cnn(C)c1)C(=O)c1cc(C(F)(F)F)n(C)n1`, the cytotoxicity at 10 µM was 8.52%. On to `CC1(C(=O)N2CCN(c3cnccn3)CC2)CNCCO1` (configuration not stated), for which the cytotoxicity at 10 µM worked out at 6.99%. In the case of `CCc1nnc(Nc2cccc(C3CCN(c4cnccn4)CC3)n2)s1`, the cytotoxicity at 10 µM was -26.5%. `CCCC(=O)N1CCC(c2cc3n(n2)[C@@H](C(F)(F)F)C[C@@H](C)N3)CC1`: the cytotoxicity at 10 µM was -10.3%.

As for `O=c1[nH]c2ccccc2cc1CNCCCN1CCOCC1`, the cytotoxicity at 10 µM is -17.5%. For `O=C1NCC2(CCCN(Cc3ccncc3)C2)Oc2ccccc21` (configuration not stated) the value was -13.8%; for `O=C(O)C1(Cc2cc(-c3cccc(F)c3)no2)CCOCC1`, -4.97%; for `O=C(c1ccnnc1)N1C[C@@H]2CC[C@H](Oc3cccc(F)c3)[C@@H]2C1`, 2.37%. Next, `Cc1n[nH]c(C2CN(CCNC3CCCCC3)CCO2)n1` (configuration not stated): -8.29%. Consider `CC(OCC1CC1)C(=O)Nc1cccc(C(=O)Nc2ccccn2)c1` (configuration not stated), for which the cytotoxicity at 10 µM came to 2.56%. In the case of `CC1CN(CC(=O)NCc2ccc(F)cc2)CCN1c1nccs1` (configuration not stated), the cytotoxicity at 10 µM is -1.22%. As to `Cc1ccc(F)c2c1CCCN2C(=O)Cc1c(C)nn(C)c1C`, the cytotoxicity at 10 µM was 13.6%. Next, `CC(C)Cc1noc(CNc2cc3c(cc2Cl)OCCCO3)n1`: 6.48%; `O=C(CC1CCN(CCN2CCCCC2)CC1)N1CCOCC1`: -3.91%; `COC(=O)CNC(=O)CCc1cc(Cl)cs1`: -5.31%. On to `N#Cc1ccc(SCCC(=O)O)cc1`, for which the cytotoxicity at 10 µM was -2.85%. Turning to `O=C(NCC1CCOC1)c1cc(-c2ccc(F)cc2)[nH]n1` (configuration not stated), the cytotoxicity at 10 µM was -6.96%. In the case of `CC(C)c1noc(C(C)N2CCC(c3nc4ccccc4[nH]3)CC2)n1` (configuration not stated), the cytotoxicity at 10 µM was -3.17%. Take `O=C1OCCCN1Cc1nc(-c2ccncc2)no1`: the cytotoxicity at 10 µM is 6.77%.

Take `CCc1nnc(C(C)N2CCCN(C(=O)OCC(C)C)CC2)o1` (configuration not stated): the cytotoxicity at 10 µM was found to be 4.96%. For the compound `Cc1c(COC(C)C)cccc1NC(=O)N1CCC(N2CCCC2)C1` (configuration not stated), the cytotoxicity at 10 µM was -5.56%. As to `CCC(NCCn1cccn1)C(=O)Nc1cc(C)on1` (configuration not stated), the cytotoxicity at 10 µM amounted to 13.4%. Turning to `CC(C)c1ccc(/C=C/CC(=O)NC2CCN(C(N)=O)C2)cc1` (configuration not stated), the cytotoxicity at 10 µM was determined as 0.838%. Next, `c1ccc(C2(CNCc3cnc(N4CCOCC4)nc3)CC2)cc1`: -0.813%; `Cc1ccccc1CC(C)(C)NC(=O)c1cccc(OCC(N)=O)c1`: 2.93%. Take `O=C(Cc1cccs1)NS(=O)(=O)c1cccc2cnccc12`: the cytotoxicity at 10 µM is -14.6%. In the case of `O=C(c1sccc1C1CC1)N1CCN(c2nccs2)CC1`, the cytotoxicity at 10 µM amounted to 1.41%. As to `CC(=O)c1c(F)cccc1NC1CCN(C(=O)C2CCCCC2)CC1`, the cytotoxicity at 10 µM turned out to be 20.7%. Next, `O=C(CN1CSCC1=O)NCC1CCN(c2ccccc2)C1` (configuration not stated): 1.19%; `COc1cc(NC(=O)NC2CC2)ccc1N1CCOC1=O`: -6.44%; `COc1ccc2[nH]cc(C3CCN(CCC(N)=O)CC3)c2c1`: -1.22%. On to `CCS(=O)(=O)CC(=O)NC1CCc2nccn2C1` (configuration not stated), for which the cytotoxicity at 10 µM stood at 17.1%.

On to `CNC(=O)COc1nc(C(C)(C)C)no1`, for which the cytotoxicity at 10 µM is -0.425%. In the case of `CC1CCCN(C(=O)NCC(F)F)C1` (configuration not stated), the cytotoxicity at 10 µM was 13.6%. For `Cn1c(=O)oc2cc(Nc3nccnc3C#N)ccc21`, the cytotoxicity at 10 µM worked out at 2.14%. Turning to `Cn1nc(Br)c2c(NCCS(N)(=O)=O)ncnc21`, the cytotoxicity at 10 µM was 15.8%. Regarding `CC(C)c1noc(CCNC(=O)N2CCC(O)(C(F)(F)F)C2)n1` (configuration not stated), the cytotoxicity at 10 µM stood at 9.74%.

Take `N#Cc1cnn(CCN2CCOC(CNc3cccnn3)C2)c1` (configuration not stated): the cytotoxicity at 10 µM is -3.85%. In the case of `CC(C)c1nn(C)c(N(C)C)c1CNC1CCC(O)CC1` (configuration not stated), the cytotoxicity at 10 µM was found to be 1.63%. With `CCN1Cc2ccccc2CC2(CCN(CC3CCC3)CC2)C1=O`, the cytotoxicity at 10 µM came out at 4.15%. For `Cc1cc(C(=O)NC2CCc3c(ccc(=O)n3CC3CC3)C2)no1` (configuration not stated) the value was 2.62%. Regarding `O=C1CC(C(=O)NCCN2CCOC2=O)c2cc(F)ccc2N1` (configuration not stated), the cytotoxicity at 10 µM is -0.511%. As to `CCCOC1CCCN(C(=O)Cn2cccc(C(F)(F)F)c2=O)C1` (configuration not stated), the cytotoxicity at 10 µM is -0.912%. Next, `Cc1cc(NCc2nnc3n2CCC3)n2nc(C)c(C)c2n1`: 1.16%; `Cc1ccc(CN(CCN(C)C)Cc2nc3ccccc3[nH]2)s1`: 3.34%; `COc1cccc(-c2cc(CN)ccc2F)c1F`: -12.4%.

For the compound `COCCN(Cc1cnn(C)c1)C(=O)C1CCN(C2CCCCC2)CC1`, the cytotoxicity at 10 µM turned out to be 12.6%. On to `CN(C)S(=O)(=O)N1CC[C@]2(O)CCN(c3cc(C#N)ccn3)C[C@@H]2C1`, for which the cytotoxicity at 10 µM amounted to 12.3%. Next, `CCCC(=O)Nc1ccc(CC(=O)N(CC)CC2CCCCO2)cc1` (configuration not stated): -9.24%. Turning to `Cc1ncc(S(C)(=O)=O)c(N2CCCN(Cc3ccccn3)CC2)n1`, the cytotoxicity at 10 µM is 1.46%. Turning to `CN(C)CCN1CC2(CCCN(c3ccc(Cl)cn3)C2)CCC1=O` (configuration not stated), the cytotoxicity at 10 µM worked out at 2.69%. Consider `CCN(CC)Cc1cc(C(=O)N2CC[C@@]3(O)CCCC[C@H]3C2)c(C)o1`, for which the cytotoxicity at 10 µM amounted to 2.93%. Regarding `O=C1CCC2(CCCN(c3ncc(Cl)cc3F)C2)CN1CC1CC1` (configuration not stated), the cytotoxicity at 10 µM stood at 5.98%. For `Cc1ccc(CN2CCN(c3ncccc3C(N)=O)CC2CCO)cc1` (configuration not stated), the cytotoxicity at 10 µM was -13.3%. Turning to `O=C(CCc1cccs1)N1CCc2[nH]nc(COc3ccccc3)c2C1`, the cytotoxicity at 10 µM came to 0.621%.

For `CCc1nnc(CN(C)c2cc(C)nc3c(C)c(C)nn23)o1`, the cytotoxicity at 10 µM is 0.126%.

Regarding `Cc1cncc(C(=O)N2CCNCC2C(=O)Nc2ccc(C)nc2)c1` (configuration not stated), the cytotoxicity at 10 µM is -5.19%. On to `CNS(=O)(=O)CCNc1cc(C)nc2cc(C)nn12`, for which the cytotoxicity at 10 µM came out at 6.95%.

Take `C=C(C)COc1ccccc1CNC(CC)c1ccnn1C` (configuration not stated): the cytotoxicity at 10 µM was -4.7%. Next, `Cc1ocnc1C(=O)N1CC[C@@]2(O)CCN(C(=O)N3CCCC3)C[C@H]2C1`: -7.96%; `CCCc1nc(N2CC[C@@H](c3ccc4ccccc4c3)[C@H](O)C2)no1`: -0.471%. For the compound `CCCc1cc(=O)[nH]c(-c2cccc(CN3CCN4CCCC4C3)c2)n1` (configuration not stated), the cytotoxicity at 10 µM is -15.2%. Consider `COCC[C@]1(O)CCN(C2CCN(C(=O)C3CCC3)CC2)C[C@H]1C`, for which the cytotoxicity at 10 µM amounted to 0.866%. Consider `CC(=O)c1cc(CN2C[C@@H](C(=O)O)[C@H](c3cccnc3)C2)cs1`, for which the cytotoxicity at 10 µM came to 4.11%. Next, `CCC(C(=O)NCc1cc(N2CCOCC2)ncn1)n1cccn1` (configuration not stated): 1.44%. With `CSc1ncc(Cl)c(C(=O)NC(Cc2ccccc2)C(=O)O)n1` (configuration not stated), the cytotoxicity at 10 µM is -17.3%. Consider `CS(=O)(=O)N1CCCC(C(=O)Nc2cnn(Cc3ccc(Cl)cc3)c2)C1` (configuration not stated), for which the cytotoxicity at 10 µM is -6.5%. On to `O=C(CN1CCC(c2ccccc2)C1)NC(=O)NCC(F)(F)F` (configuration not stated), for which the cytotoxicity at 10 µM is -12.1%. `CC(C)c1nnc2n1CCN(CC(=O)Nc1sccc1C#N)C2`: the cytotoxicity at 10 µM is -2.6%. On to `COc1ccccc1OCCN1CCC(N2CCNC2=O)CC1`, for which the cytotoxicity at 10 µM is -3.19%. Next, `N#Cc1cn(C2CC2)c(=O)n(CC(O)c2ccccc2F)c1=O` (configuration not stated): 3.97%; `Cc1cnn(CC2CN(CC(=O)Nc3sccc3C#N)CCO2)c1` (configuration not stated): -0.935%; `COCc1ccccc1C(=O)N1CCCC(n2nc(C)cc2C)C1` (configuration not stated): -10.5%. Regarding `Cc1nn(C)c(Cl)c1C(=O)NCC(c1ccsc1)N(C)C` (configuration not stated), the cytotoxicity at 10 µM is -10%. As to `Cc1ccc(CNC(=O)NCc2csc(C)n2)cn1`, the cytotoxicity at 10 µM was -8.24%.

Turning to `CN(C)c1ccc(C(=O)N2CCN(C(=O)N3CCCCC3)CC2)nn1`, the cytotoxicity at 10 µM was -9.14%.

Take `CN(Cc1nc2c(cnn2C)c(=O)[nH]1)Cc1ccc(F)cc1F`: the cytotoxicity at 10 µM was -1.29%.

Consider `COc1cc(CNC(C)Cn2cccn2)cc(OC)c1OC` (configuration not stated), for which the cytotoxicity at 10 µM is -4.23%. For `COCC1COCCC12CCN(S(=O)(=O)c1cccnc1)CC2` (configuration not stated) the value was 6.62%. `COCCN1CCc2c(cnc(-c3ccccc3)c2C(=O)O)C1`: the cytotoxicity at 10 µM was found to be 2.24%. On to `Cc1nc(CN2C(=O)CC3(CCN(C(N)=O)CC3)c3ccccc32)cs1`, for which the cytotoxicity at 10 µM was -1.4%. Take `COCCN1CC[C@@H]2CN(Cc3cccnc3OC)C[C@@H]2C1`: the cytotoxicity at 10 µM stood at 13.6%. Consider `O=C(NC1CCCCC1)N1CCC(n2cc3[nH]cccc-3c2=O)CC1`, for which the cytotoxicity at 10 µM is -5.01%. For `O=C1C[C@@H]2CC[C@H](CN1)N2C(=O)CCc1ccsc1` the value was -6.06%.
